Measured values from different studies.
RPS6KA4 C-terminal kinase domain: Ribosomal protein S6 kinase alpha-4, C-terminal kinase domain (RPS6KA4, Homo sapiens, UniProt O75676)
RPS6KA4: Ribosomal protein S6 kinase alpha-4 (RPS6KA4, Homo sapiens, UniProt O75676)
RPS6KA4 N-terminal kinase domain: Ribosomal protein S6 kinase alpha-4, N-terminal kinase domain (RPS6KA4, Homo sapiens, UniProt O75676)

SMILES	target	test	setting	endpoint	result
Nc1ncnc2occ(-c3ccc(NC(=O)Nc4cc(C(F)(F)F)ccc4F)cc3)c12	RPS6KA4 C-terminal kinase domain	cell-free assay, inhibitor	20 µM	remaining signal	68%
Cc1nc(Cc2cccc(C(F)(F)F)c2)sc1-c1ccc(C(N)=O)nc1	RPS6KA4 C-terminal kinase domain	cell-free assay, competition with immobilised ligand	1 µM	remaining binding	100%
Cc1ccc(NC(=O)c2ccc(C)c(C(F)(F)F)c2)cc1C#Cc1nn(C2CCC(O)CC2)c2ncnc(N)c12 (stereo not shown)	RPS6KA4	cell-free assay	10 µM	remaining signal	70%
O=C1NC(=O)c2cc(Nc3ccc(F)cc3)c(Nc3ccc(F)cc3)cc21	RPS6KA4	cell-free assay	0.5 µM	remaining signal	102%
CC(=O)C1=C(C)N(c2cccc(C(F)(F)F)c2)C(=O)N[C@@H]1c1ccc(C#N)nc1	RPS6KA4 C-terminal kinase domain	cell-free assay, competition with immobilised ligand	1 µM	remaining binding	78.8%
COc1cc2ncnc(Nc3ccc(Oc4ccccc4)c(C)c3C)c2cc1OC	RPS6KA4	enzyme activity, inhibitor	1 µM	inhibition	-5%
Cc1cnc(NC2CCOCC2)nc1-n1cnc(C(=O)NC(CN)c2cc(F)cc(Cl)c2)c1 (stereo not shown)	RPS6KA4	enzyme activity, inhibitor, radiometric	1 µM	remaining activity	80%
Cc1cc(-n2nc(Cc3cc(F)cc(C(F)(F)F)c3)nc2C)ccc1C(N)=O	RPS6KA4 N-terminal kinase domain	cell-free assay, competition with immobilised ligand	1 µM	remaining binding	95%
CN1CC(Oc2cnc(C#N)cc2-c2ccn3nc(NC(=O)C4CC4)cc3c2)C1	RPS6KA4	enzyme activity, inhibitor	1 µM	inhibition	-1%
CCS(=O)(=O)c1cc2cc(C[C@](O)(CC(C)(C)c3ccc(F)cc3C(N)=O)C(F)(F)F)[nH]c2cn1	RPS6KA4 C-terminal kinase domain	cell-free assay, competition with immobilised ligand	1 µM	remaining binding	94%
CC(C)(O)[C@H]1CC[C@H](Nc2ccc3ncc(-c4cccc(C(F)(F)F)c4)n3n2)CC1	RPS6KA4	enzyme activity, inhibitor	1 µM	remaining activity	92.4%
Cc1cc(C)c(-n2ccn3nc(-c4cccnc4)cc23)cc1NC(=O)c1cc(C#N)cc(S(F)(F)(F)(F)F)c1	RPS6KA4 C-terminal kinase domain	cell-free assay, competition with immobilised ligand	0.1 µM	remaining binding	79.3%
CCCCNc1ncc2c(-c3ccc(F)cc3)nn(C[C@H]3CC[C@H](N)CC3)c2n1	RPS6KA4 N-terminal kinase domain	target engagement in cells, inhibitor, chemoproteomics	20 mM	inhibition	22%
CO[C@H]1CC[C@H](CNc2ccc(S(=O)(=O)NC(=O)c3ccc(N4CCN(CC5=C(c6ccc(Cl)cc6)CC(C)(C)CC5)CC4)cc3Oc3cnc4[nH]ccc4c3)cc2[N+](=O)[O-])CC1	RPS6KA4 N-terminal kinase domain	cell-free assay, competition with immobilised ligand	1 µM	remaining binding	95%
Cn1cncc1C1=CN(c2ncnc3[nH]cnc23)CCS1	RPS6KA4	enzyme activity, inhibitor, radiometric	2 µM	inhibition	75.5%
COc1cc2c(N3CCN(C(=O)Nc4ccc(OC(C)C)cc4)CC3)ncnc2cc1OCCCN1CCCCC1	RPS6KA4	cell-free assay	0.5 µM	remaining signal	120%

SMILES	target	test	setting	endpoint	result
CCOc1cc(-c2nncn2C)ccc1Nc1ncc2cc(C)nc(NCC(C)(C)C)c2n1	RPS6KA4	enzyme activity, inhibitor, FRET	1 µM	inhibition	< 15%
Cc1cc(NC(=O)c2cccc3cc(-c4cccc5[nH]nc(N)c45)ccc23)ccc1F	RPS6KA4	enzyme activity, inhibitor	0.1 µM	activity vs control	103%
CN(C)c1nccc(-c2cnn3ncccc23)n1	RPS6KA4 N-terminal kinase domain	binding, competition with immobilised ligand	1 µM	remaining binding	82%
O=C(N[C@H]1CCCCC/C=C\C2C[C@@]2(C(=O)O)NC(=O)[C@@H]2C[C@@H](Oc3ccncc3)CN2C1=O)OC1CCCC1 (stereo partly shown)	RPS6KA4 N-terminal kinase domain	binding, competition with immobilised ligand	1 µM	remaining binding	100%
CN(C)c1nccc(-c2cnc3ncccn23)n1	RPS6KA4 N-terminal kinase domain	binding, competition with immobilised ligand	1 µM	remaining binding	80%
O=C(Nc1cccnn1)N1CC(C/C=C/c2cncc(Oc3ccc(C(F)(F)F)cn3)n2)C1	RPS6KA4 C-terminal kinase domain	cell-free assay, competition with immobilised ligand	1 µM	remaining binding	92%
CN(c1nccc(-c2cnn3ncccc23)n1)C1CC1	RPS6KA4 N-terminal kinase domain	binding, competition with immobilised ligand	1 µM	remaining binding	100%
O=C1Nc2ccc(Cl)cc2C1=Cc1cc(Cl)c(O)c(Cl)c1	RPS6KA4	cell-free assay	0.5 µM	remaining signal	98%
C[C@@H]1CCN(c2nccc(-c3cnn4ncccc34)n2)C1	RPS6KA4 N-terminal kinase domain	binding, competition with immobilised ligand	1 µM	remaining binding	60%
Clc1ccc(Nc2nnc(Cc3ccncc3)c3ccccc23)cc1	RPS6KA4	cell-free assay	0.5 µM	remaining signal	98%
c1ccc(CNc2nc(N3CCOc4ccccc43)nc3c2CCCC3)cc1	RPS6KA4 N-terminal kinase domain	target engagement in cells, inhibitor, chemoproteomics	20 mM	inhibition	2.6%
O=C(Nc1cnn(-c2csc(C(=O)NC3COC3)c2)c1)Nc1c(F)cccc1Cl	RPS6KA4	enzyme activity, inhibitor	5 µM	remaining activity	99.8%
CCCOc1ccc(OC)c(F)c1C(=O)c1ccc(C(=O)N[C@@H]2CNC[C@H]2NC(=O)c2ccc3[nH]ncc3c2)cc1	RPS6KA4	enzyme activity, inhibitor	10 µM	remaining activity	4%
N[C@H]1CCN(c2nccc(-c3cnn4ncccc34)n2)C1	RPS6KA4 N-terminal kinase domain	binding, competition with immobilised ligand	1 µM	remaining binding	91%
CC(C)(C)c1nc2c(s1)c1nc(N)ncc1c1ccc(NS(=O)(=O)c3c(F)cccc3F)c(F)c12	RPS6KA4	enzyme activity, inhibitor, radiometric	1 µM	remaining activity	84%
